The target in one experiment is integrin CD11b/CD18 (Homo sapiens, UniProt P11215). The experiment in a line: adhesion of K562 CD11b/CD18 cells to immobilized Fibrinogen. The note with it: for EC50: read-out: EC50 (Effective Concentration for 50% increase in cell adhesion), K562 CD11b/CD18 cells, ligand Fg, NB=No increase in binding of K562 CD11b/CD18 cells to ligand Fg. It counts as cell-based. In outline: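 K562 cells stably transfected with wild-type integrin CD11b/CD18. Adhesion to immobilized ligand is measured in the presence of test compound. Secondary validation used two ligands, Fg and iC3b. For the analogue series, EC50 (μM) was derived from the increase in adhesion to Fg; absence of any increase was reported as no binding.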

In the next experiment the target is integrin CD11a/CD18 (Homo sapiens, UniProt P20701). The experiment in a line: adhesion of K562 CD11a/CD18 cells to immobilized ICAM-1. The note with it: for selectivity for integrin CD11b/CD18 over CD11a/CD18: K562 CD11b/CD18 vs K562 CD11a/CD18 cell adhesion. The experiment is classed as cell-based. The gist of the method:
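K562 cells stably transfected with wild-type integrin CD11a/CD18. Test compound obtained as pure powder and assessed for its ability to increase adhesion of these cells to immobilized ICAM-1. This is compared with adhesion of K562 CD11b/CD18 cells to judge selectivity.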

The target in experiment [1] is recombinant αA-domain of CD11b/CD18 (Homo sapiens, UniProt P11215). The experiment in a line: binding of purified recombinant αA-domain to immobilized Fg. As to conditions: in words.

Where only a bound is given, the exact number is not on record here.

`CCOC(=O)CN1C(=O)S/C(=C\c2ccc(-c3ccc(Cl)cc3Cl)o2)C1=O` [compound 2]: the “level of K562 CD11b/CD18 cell-adhesion in secondary assays” value at integrin CD11b/CD18 (ligands Fg and iC3b) is listed as “high levels”. For the same compound, the “selectivity for integrin CD11b/CD18 over CD11a/CD18” value on integrin CD11a/CD18 is on record as “two-fold higher selectivity”.
For the compound `CCOC(=O)CN1C(=O)S/C(=C\c2ccc(N3CCOCC3)o2)C1=O` [compound 3], the EC50 at integrin CD11b/CD18 was greater than 50 µM.
The same measure, in the same setting: with `COC(=O)CN1C(=O)S/C(=C\c2ccc(Sc3ccccc3)o2)C1=O` [compound 5] the figure was greater than 50 µM.
For the compound `CCOC(=O)CN1C(=O)S/C(=C\c2ccc(-c3ccccc3)o2)C1=O` [compound 6], the “ligand efficiency (BEI)” value at integrin CD11b/CD18 was 14. Also, the “binding of αA-domain to immobilized Fg” value in experiment [1] is recorded as “increasing its binding to immobilized Fg”. The “selectivity for integrin CD11b/CD18 over CD11a/CD18” value on integrin CD11a/CD18 is “high selectivity”. Besides, on integrin CD11a/CD18 (in words), the “increase of K562 CD11a/CD18 cell adhesion to ICAM-1” value was “no appreciable binding”.
With `CCOC(=O)CN1C(=O)S/C(=C\c2ccc(-c3ccc(C(=O)O)cc3C)o2)C1=O` [compound 11], on integrin CD11b/CD18, the EC50 is greater than 50 µM.
On the same count and under the same terms, with `COC(=O)CN1C(=O)S/C(=C\c2ccc(-c3ccc(C(=O)O)cc3)o2)C1=O` [compound 12] the figure was greater than 50 µM.
For `COC(=O)C(C)N1C(=O)S/C(=C\c2ccc(-c3ccc(Cl)cc3Cl)o2)C1=O` (stereo not shown) [compound 13], the “agonist activity in words” value on integrin CD11b/CD18 (K562 CD11b/CD18 cell adhesion) was “inactive”. Further, the EC50 on integrin CD11b/CD18 is greater than 50 µM.
Consider `NS(=O)(=O)c1ccc(N2C(=O)S/C(=C\c3ccc(Cc4ccccc4)o3)C2=O)cc1` [compound 22], for which the EC50 on integrin CD11b/CD18 was greater than 50 µM.

The record behind these values is PMC2818319 (Bioorganic & medicinal chemistry letters, 2009).
